Test results published in ChEMBL document CHEMBL5532683, “Design, Synthesis, and Bioevaluation of Transcriptional Enhanced Assocciated Domain (TEAD) PROTAC Degraders” (ACS Med Chem Lett, 2024).
Active and inactive are the calls of the source. The calls are words filed in the database; no cut-off is given here.

What was measured:
[1] = tested on: NCI-H226; assay: Antiproliferative activity against human NCI-H226 cells incubated for 120 hrs by Celltiter-glo luminescent assay; type: functional, cell-based; conditions: NCI-H226, 120 h
In short: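 5-day exposure of NF2-deficient NCI-H226 cells to compounds at a range of concentrations; IC50 taken as mean ± SEM of four independent replicates.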

[2] = tested on: NCI-H2452; assay: Antiproliferative activity against human NCI-H2452 cells incubated for 120 hrs by Celltiter-glo luminescent assay; type: functional, cell-based; conditions: NCI-H2452, 120 h
In short: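 NCI-H2452 cells (wild-type NF2) exposed to compound over a concentration range; IC50 estimated from the dose-response.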

[3] = molecular target: T1, Protein cereblon-TEAD (Homo sapiens) (UniProt P28347+Q96SW2+Q15561+Q15562+Q99594); assay: Protac activity at CRBN/TEAD in human NCI-H226 cells at 1 to 10 uM incubated for 24 hrs by Western blot analysis; type: cell-based; conditions: dose 1-10 µM
In short: (§1)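 NCI-H226 cells exposed 24 h to 0.1, 1 or 10 μM compound. TEAD detected with pan-TEAD antibody by Western blot and quantified as percent degradation. Mean ± SEM of three independent replicates.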

[4] = molecular target: T1, Protein cereblon-TEAD (Homo sapiens); assay: Protac activity at CRBN/TEAD in human NCI-H226 cells at 0.1 uM incubated for 24 hrs by Western blot analysis; type: cell-based; in short: as §1
[5] = molecular target: Protein cereblon-TEAD; assay: Protac activity at CRBN/TEAD in human NCI-H226 cells incubated for 24 hrs by Western blot analysis; type: cell-based
In short: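 NCI-H226 cells exposed 24 h to compound across a broad concentration range. Pan-TEAD Western blot quantified; DC50 (half-maximal degradation concentration) derived. Mean ± SEM of three independent replicates.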

[6] = molecular target: T1, Protein cereblon-TEAD (Homo sapiens); assay: Protac activity at CRBN/TEAD in human NCI-H226 cells at 1 uM incubated for 10 to 24 hrs by Western blot analysis; type: cell-based; conditions: time 10-24 hrs
In short: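 Time course in NCI-H226 cells: 1 μM compound for 1 to 24 h, pan-TEAD Western blot quantified. Mean ± SEM of three independent replicates.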

[7] = molecular target: T1, Protein cereblon-TEAD (Homo sapiens); assay: Protac activity at CRBN/TEAD in human NCI-H226 cells at 1 uM preincubated with VT107 for 1 hr followed by compound addition and measured after 8 hrs by Western blot analysis; type: cell-based
In short: (§2)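 Rescue design: NCI-H226 cells pretreated 1 h with BafA1, MG132, thalidomide or VT107, then cotreated 8 h with compound. Protein levels measured by Western blot.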

[8] = molecular target: T1, Protein cereblon-TEAD (Homo sapiens); assay: Protac activity at CRBN/TEAD in human NCI-H226 cells at 1 uM preincubated with thalidomide for 1 hr followed by compound addition and measured after 8 hrs by Western blot analysis; type: cell-based; in short: as §2
[9] = molecular target: T1, Protein cereblon-TEAD (Homo sapiens); assay: Protac activity at CRBN/TEAD in human NCI-H226 cells at 1 uM preincubated with MG132 for 1 hr followed by compound addition and measured after 8 hrs by Western blot analysis; type: cell-based; in short: as §2
[10] = molecular target: T1, Protein cereblon-TEAD (Homo sapiens); assay: Protac activity at CRBN/TEAD in human NCI-H226 cells at 1 uM preincubated with BafA1 for 1 hr followed by compound addition and measured after 8 hrs by Western blot analysis; type: cell-based; in short: as §2
[11] = tested on: NCI-H226; assay: Downregulation of CYR61 gene expression in human NCI-H226 cells incubated for 8 hrs by RT-qPCR analysis; type: functional, cell-based; conditions: dose 0.5-1 µM
In short: (§3)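 NCI-H226 cells exposed to 0.5 or 1 μM compound for 8 h. Transcript levels measured by qPCR. Mean ± SEM of three independent replicates.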

[12] = tested on: NCI-H226; assay: Downregulation of IGFBP3 gene expression in human NCI-H226 cells incubated for 8 hrs by RT-qPCR analysis; type: functional, cell-based; conditions: dose 0.5-1 µM; in short: as §3
[13] = tested on: NCI-H226; assay: Downregulation of AMOTL2 gene expression in human NCI-H226 cells incubated for 8 hrs by RT-qPCR analysis; type: functional, cell-based; conditions: dose 0.5-1 µM; in short: as §3
[14] = tested on: NCI-H226; assay: Downregulation of CTGF gene expression in human NCI-H226 cells incubated for 8 hrs by RT-qPCR analysis; type: functional, cell-based; conditions: dose 0.5-1 µM; in short: as §3
[15] = tested on: NCI-H226; assay: Downregulation of NPPB gene expression in human NCI-H226 cells incubated for 8 hrs by RT-qPCR analysis; type: functional, cell-based; conditions: dose 0.5-1 µM; in short: as §3
[16] = tested on: NCI-H226; assay: Upregulation of FBXO32 gene expression in human NCI-H226 cells incubated for 8 hrs by RT-qPCR analysis; type: functional, cell-based; conditions: dose 0.5-1 µM; in short: as §3
[17] = molecular target: Protein cereblon/Programmed cell death protein 2 (Homo sapiens) (UniProt Q96SW2+Q16342); assay: Protac activity at CRBN/PDCD2 in human NCI-H226 cells at 0.01 to 10 uM incubated for 24 hrs by Western blot analysis; type: cell-based; conditions: dose 0.01-10 µM
In short: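 PDCD2 degradation in NCI-H226 cells after 24 h with compound at 0.01, 0.1, 1 and 10 μM, assessed by Western blot.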

[18] = molecular target: Protein cereblon/Transcriptional enhancer factor TEF-4 (Homo sapiens, UniProt Q96SW2+Q15562); assay: Protac activity at CRBN (unknown origin) /Flag-tagged TEAD2 (unknown origin) transfected in HEK293T cells pretreated with cycloheximide for 2 hrs followed by compound addition and measured after 24 hrs by Western blot analysis; type: cell-based
In short: (§4)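 293T cells transfected separately with Flag-TEAD1, -2, -3 or -4. Pretreated 2 h with 200 μg/mL cycloheximide, then 24 h with compound at a series of concentrations. Isoform detected by anti-Flag Western blot and quantified. DC50 or maximal degradation derived. Mean ± SEM of three independent replicates.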

[19] = molecular target: Protein cereblon/Transcriptional enhancer factor TEF-1 (Homo sapiens) (UniProt P28347+Q96SW2); assay: Protac activity at CRBN (unknown origin) /Flag-tagged TEAD1 (unknown origin) transfected in HEK293T cells at 9.75 to 1000 nM pretreated with cycloheximide for 2 hrs followed by compound addition and measured after 24 hrs by Western blot analysis; type: cell-based; conditions: dose 9.75-1000 nM; in short: as §4
[20] = molecular target: Protein cereblon/Transcriptional enhancer factor TEF-5 (Homo sapiens) (UniProt Q96SW2+Q99594); assay: Protac activity at CRBN (unknown origin) /Flag-tagged TEAD3 (unknown origin) transfected in HEK293T cells at 9.75 to 1000 nM pretreated with cycloheximide for 2 hrs followed by compound addition and measured after 24 hrs by Western blot analysis; type: cell-based; conditions: dose 9.75-1000 nM; in short: as §4
[21] = molecular target: Protein cereblon/Transcriptional enhancer factor TEF-3 (Homo sapiens) (UniProt Q96SW2+Q15561); assay: Protac activity at CRBN (unknown origin) /Flag-tagged TEAD4 (unknown origin) transfected in HEK293T cells at 9.75 to 1000 nM pretreated with cycloheximide for 2 hrs followed by compound addition and measured after 24 hrs by Western blot analysis; type: cell-based; conditions: dose 9.75-1000 nM; in short: as §4
Sequence of Protein cereblon/Transcriptional enhancer factor TEF-3 (Homo sapiens) (Q15561 whole entry, looked up): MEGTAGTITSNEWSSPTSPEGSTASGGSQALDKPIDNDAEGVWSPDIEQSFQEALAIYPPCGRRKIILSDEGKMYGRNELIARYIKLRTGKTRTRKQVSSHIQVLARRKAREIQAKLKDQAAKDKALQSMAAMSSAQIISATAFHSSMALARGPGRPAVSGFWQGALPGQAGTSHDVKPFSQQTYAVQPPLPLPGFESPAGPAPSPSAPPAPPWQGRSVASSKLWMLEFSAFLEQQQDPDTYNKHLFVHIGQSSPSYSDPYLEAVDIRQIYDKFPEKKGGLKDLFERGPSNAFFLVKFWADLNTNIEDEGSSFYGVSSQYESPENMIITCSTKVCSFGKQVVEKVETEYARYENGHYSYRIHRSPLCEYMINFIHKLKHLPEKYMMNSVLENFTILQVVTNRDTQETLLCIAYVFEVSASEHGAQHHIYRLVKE
Sequence of Protein cereblon/Transcriptional enhancer factor TEF-3 (Homo sapiens) (Q96SW2 whole entry, looked up): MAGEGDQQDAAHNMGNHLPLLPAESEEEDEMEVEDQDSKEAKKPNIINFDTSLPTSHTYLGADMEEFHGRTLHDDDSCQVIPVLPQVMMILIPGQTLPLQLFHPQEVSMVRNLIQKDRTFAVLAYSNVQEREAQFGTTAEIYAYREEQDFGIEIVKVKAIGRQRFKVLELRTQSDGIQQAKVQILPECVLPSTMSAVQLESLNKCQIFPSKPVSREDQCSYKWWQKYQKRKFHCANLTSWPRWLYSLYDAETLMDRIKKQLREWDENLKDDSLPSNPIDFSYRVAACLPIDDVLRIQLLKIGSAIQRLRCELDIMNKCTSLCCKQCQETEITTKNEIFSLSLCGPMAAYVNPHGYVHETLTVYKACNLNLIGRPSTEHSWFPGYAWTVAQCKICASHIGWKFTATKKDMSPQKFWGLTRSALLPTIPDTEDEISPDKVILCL

T1 sequence (Q15562 whole entry partner): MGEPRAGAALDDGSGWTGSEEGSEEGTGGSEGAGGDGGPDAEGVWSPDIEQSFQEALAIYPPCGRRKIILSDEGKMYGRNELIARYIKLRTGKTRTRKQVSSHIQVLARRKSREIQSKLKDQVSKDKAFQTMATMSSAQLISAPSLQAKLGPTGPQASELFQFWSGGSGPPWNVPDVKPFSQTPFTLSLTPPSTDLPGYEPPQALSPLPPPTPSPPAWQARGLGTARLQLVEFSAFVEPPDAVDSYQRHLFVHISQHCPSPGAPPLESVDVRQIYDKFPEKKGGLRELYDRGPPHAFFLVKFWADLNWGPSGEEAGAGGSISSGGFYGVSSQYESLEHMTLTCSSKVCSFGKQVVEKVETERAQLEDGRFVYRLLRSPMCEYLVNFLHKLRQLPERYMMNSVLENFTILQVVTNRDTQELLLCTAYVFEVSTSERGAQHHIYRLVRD
T1 sequence (Q96SW2 whole entry partner): as the sequence (Q96SW2 whole entry, looked up) above
T1 sequence (Q99594 2-435 partner limits assumed): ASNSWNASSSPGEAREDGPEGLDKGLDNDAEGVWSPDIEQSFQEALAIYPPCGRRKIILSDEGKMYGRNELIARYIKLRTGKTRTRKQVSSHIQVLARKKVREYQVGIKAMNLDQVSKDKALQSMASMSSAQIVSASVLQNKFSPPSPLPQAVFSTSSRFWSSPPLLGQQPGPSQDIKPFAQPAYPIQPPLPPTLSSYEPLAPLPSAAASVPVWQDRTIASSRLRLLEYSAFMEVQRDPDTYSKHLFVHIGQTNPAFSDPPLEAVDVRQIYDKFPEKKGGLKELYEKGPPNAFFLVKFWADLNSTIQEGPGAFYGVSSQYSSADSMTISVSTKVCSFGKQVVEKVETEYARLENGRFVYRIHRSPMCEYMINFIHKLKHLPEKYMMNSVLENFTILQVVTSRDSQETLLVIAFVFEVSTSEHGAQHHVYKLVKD
T1 sequence (P28347 whole entry): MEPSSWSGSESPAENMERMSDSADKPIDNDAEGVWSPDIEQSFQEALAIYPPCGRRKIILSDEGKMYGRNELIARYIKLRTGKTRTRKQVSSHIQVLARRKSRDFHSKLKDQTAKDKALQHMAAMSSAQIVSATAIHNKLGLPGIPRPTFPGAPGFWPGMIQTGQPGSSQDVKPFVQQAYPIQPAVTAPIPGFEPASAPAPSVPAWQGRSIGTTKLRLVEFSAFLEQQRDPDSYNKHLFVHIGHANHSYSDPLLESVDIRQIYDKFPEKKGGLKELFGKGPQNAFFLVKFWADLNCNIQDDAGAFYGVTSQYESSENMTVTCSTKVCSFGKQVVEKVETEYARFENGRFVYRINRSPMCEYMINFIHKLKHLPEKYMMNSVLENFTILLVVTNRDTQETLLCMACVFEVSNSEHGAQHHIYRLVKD
T1 sequence (Q15561 whole entry partner): as the sequence (Q15561 whole entry, looked up) above
Sequence of Protein cereblon/Transcriptional enhancer factor TEF-4 (Q96SW2 whole entry, canonical isoform): as the sequence (Q96SW2 whole entry, looked up) above
Sequence of Protein cereblon/Transcriptional enhancer factor TEF-4 (Q15562 whole entry, canonical isoform): as the sequence (Q15562 whole entry partner) above
Sequence of Protein cereblon/Transcriptional enhancer factor TEF-5 (Homo sapiens) (Q96SW2 whole entry, looked up): as the sequence (Q96SW2 whole entry, looked up) above
Sequence of Protein cereblon/Transcriptional enhancer factor TEF-5 (Homo sapiens) (Q99594 whole entry, looked up): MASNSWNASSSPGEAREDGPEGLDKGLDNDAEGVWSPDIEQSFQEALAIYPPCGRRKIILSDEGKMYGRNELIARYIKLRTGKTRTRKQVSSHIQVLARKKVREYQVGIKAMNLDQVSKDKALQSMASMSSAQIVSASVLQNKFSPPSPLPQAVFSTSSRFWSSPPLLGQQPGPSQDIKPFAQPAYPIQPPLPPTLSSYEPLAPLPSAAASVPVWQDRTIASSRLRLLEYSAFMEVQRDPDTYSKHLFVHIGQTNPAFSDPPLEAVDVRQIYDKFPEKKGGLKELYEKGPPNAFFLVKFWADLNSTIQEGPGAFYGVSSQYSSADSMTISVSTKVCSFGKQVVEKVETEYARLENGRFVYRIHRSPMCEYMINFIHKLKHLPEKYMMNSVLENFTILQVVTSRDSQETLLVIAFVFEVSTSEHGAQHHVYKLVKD
Sequence of Protein cereblon/Transcriptional enhancer factor TEF-1 (Homo sapiens) (P28347 whole entry, looked up): as the sequence (P28347 whole entry) above
Sequence of Protein cereblon/Transcriptional enhancer factor TEF-1 (Homo sapiens) (Q96SW2 whole entry, looked up): as the sequence (Q96SW2 whole entry, looked up) above
Sequence of Protein cereblon/Programmed cell death protein 2 (Homo sapiens) (Q16342 whole entry, looked up): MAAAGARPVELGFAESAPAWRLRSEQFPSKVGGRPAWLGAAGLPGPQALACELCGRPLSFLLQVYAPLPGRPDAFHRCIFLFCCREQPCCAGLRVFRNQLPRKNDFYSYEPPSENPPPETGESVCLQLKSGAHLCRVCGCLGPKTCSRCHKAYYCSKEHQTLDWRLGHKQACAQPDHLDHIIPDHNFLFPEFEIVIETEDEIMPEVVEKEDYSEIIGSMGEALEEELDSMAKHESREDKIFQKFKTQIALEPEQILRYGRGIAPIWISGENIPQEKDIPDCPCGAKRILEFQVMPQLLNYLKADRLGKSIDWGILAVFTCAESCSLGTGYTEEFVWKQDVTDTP
Sequence of Protein cereblon/Programmed cell death protein 2 (Homo sapiens) (Q96SW2 whole entry, looked up): as the sequence (Q96SW2 whole entry, looked up) above

With `C[C@H](NC(=O)c1ccc2c(-c3ccc(C(F)(F)F)cc3)cccc2c1)c1cccc(N)n1` the IC50 [1] was 0.03 µM.

`C[C@H](NC(=O)c1ccc2c(-c3ccc(C(F)(F)F)cc3)cccc2c1)c1cccc(NCCOCCOCCNc2ccc3c(c2)C(=O)N(C2CCC(=O)NC2=O)C3=O)n1` (some centres undefined) was tested, and the IC50 [1] was 0.21 µM, the IC50 [2] was > 10 µM and the Activity [3] was “Active”. For the same compound, the Activity [4] was 42.4%, the DC50 [5] was 0.0327 µM and the Activity [6] was “Active”. For the same compound, the Activity [7] was “inactive”, the Activity [8] was “inactive” and the Activity [9] was “inactive”. For the same compound, the Activity [10] was “Active”, the Activity [11] was “Active” and the Activity [12] was “Active”. For the same compound, the Activity [13] was “Active”, the Activity [14] was “Active” and the Activity [15] was “Active”. For the same compound, the Activity [16] was “Active”, the Activity [17] was “inactive” and the DC50 [18] was 0.0541 µM. The Emax [19] was 40%, the Activity [20] was “inactive” and the Activity [21] was “inactive”.

With `C[C@H](NC(=O)c1ccc2c(-c3ccc(C(F)(F)F)cc3)cccc2c1)c1cccc(NCCOCCOCCNc2cccc3c2C(=O)N(C2CCC(=O)NC2=O)C3=O)n1` (some centres undefined) the IC50 [1] was 0.29 µM and the Activity [3] was “Active”.

With `C[C@H](NC(=O)c1ccc2c(-c3ccc(C(F)(F)F)cc3)cccc2c1)c1cccc(NCCOCCOCCOCCNc2cccc3c2C(=O)N(C2CCC(=O)NC2=O)C3=O)n1` (some centres undefined) the IC50 [1] was 0.26 µM, the Activity [3] was “Active” and the Activity [4] was 45.1%. It also gave a DC50 [5] of 0.0397 µM.

With `C[C@H](NC(=O)c1ccc2c(-c3ccc(C(F)(F)F)cc3)cccc2c1)c1cccc(NCCOCCOCCOCCNc2ccc3c(c2)C(=O)N(C2CCC(=O)NC2=O)C3=O)n1` (some centres undefined) the IC50 [1] was 0.23 µM and the Activity [3] was “Active”.

For `C[C@H](NC(=O)c1ccc2c(-c3ccc(C(F)(F)F)cc3)cccc2c1)c1cccc(NCCCCCCCCNc2cccc3c2C(=O)N(C2CCC(=O)NC2=O)C3=O)n1` (some centres undefined), the IC50 [1] was 5.11 µM.

Compound `C[C@H](NC(=O)c1ccc2c(-c3ccc(C(F)(F)F)cc3)cccc2c1)c1cccc(NCCCCCCCNc2cccc3c2C(=O)N(C2CCC(=O)NC2=O)C3=O)n1` (some centres undefined) has an IC50 [1] of 2.65 µM.

`C[C@H](NC(=O)c1ccc2c(-c3ccc(C(F)(F)F)cc3)cccc2c1)c1cccc(NCCCCNc2cccc3c2C(=O)N(C2CCC(=O)NC2=O)C3=O)n1` (some centres undefined) gave an IC50 [1] of 1.18 µM.

`C[C@H](NC(=O)c1ccc2c(-c3ccc(C(F)(F)F)cc3)cccc2c1)c1cccc(NCCOCCNc2ccc3c(c2)C(=O)N(C2CCC(=O)NC2=O)C3=O)n1` (some centres undefined) showed an IC50 [1] of 0.35 µM.

In the case of `C[C@H](NC(=O)c1ccc2c(-c3ccc(C(F)(F)F)cc3)cccc2c1)c1cccc(NCCCNc2cccc3c2C(=O)N(C2CCC(=O)NC2=O)C3=O)n1` (some centres undefined), the IC50 [1] is reported as 0.94 µM.

In the case of `C[C@H](NC(=O)c1ccc2c(-c3ccc(C(F)(F)F)cc3)cccc2c1)c1cccc(NCCCCCCNc2cccc3c2C(=O)N(C2CCC(=O)NC2=O)C3=O)n1` (some centres undefined), the IC50 [1] is reported as 1.15 µM.

`C[C@H](NC(=O)c1ccc2c(-c3ccc(C(F)(F)F)cc3)cccc2c1)c1cccc(NCCCCCNc2cccc3c2C(=O)N(C2CCC(=O)NC2=O)C3=O)n1` (some centres undefined) was tested, and the IC50 [1] was 0.81 µM.

Work on `C[C@H](NC(=O)c1ccc2c(-c3ccc(C(F)(F)F)cc3)cccc2c1)c1cccc(NCCNc2cccc3c2C(=O)N(C2CCC(=O)NC2=O)C3=O)n1` (some centres undefined) yielded an IC50 [1] of 1.51 µM.

`C[C@H](NC(=O)c1ccc2c(-c3ccc(C(F)(F)F)cc3)cccc2c1)c1cccc(NCCOCCNc2cccc3c2C(=O)N(C2CCC(=O)NC2=O)C3=O)n1` (some centres undefined) was tested, and the IC50 [1] was 0.34 µM.
